Sampled rows, rich in hits. Any-hit rate of the full collection: about 3%.
UBC13 inh: UBC13 polyubiquitin chain formation inhibitors, primary screen, biochemical, TR-FRET, uHTS; Ubiquitin-conjugating enzyme E2 N (Homo sapiens), P61088; inhibition, % at 20 µM; 330,000 compounds, 0.47% hits; in the data active = inhibition above about 45%, passing the limit was not always enough; inconclusive = no clear call, values can overlap the other calls
MIN6 prolif: inducers of MIN6 beta-cell proliferation, primary screen, ATP luminescence, uHTS; MIN6 cells proliferation, ATPlite luminescence, 48 h; cells starved in 0.2% serum; 100% = growth in 10% serum; proliferation, % at 10 µM; 330,000 compounds, 0.29% hits;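 active = compounds whose signal lies at least 3.5 SD above the mean of all wells on their plate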;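 note: 0% = DMSO-treated cells in low-serum medium and 100% = 10% serum control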
Apaf-1 inh: inhibitors of human Apaf-1 apoptosome, primary screen, biochemical, DEVD-Rh110 fluorescence, uHTS; Apoptotic protease-activating factor 1 (Homo sapiens), O14727; reconstituted apoptosome caspase-3 activity; inhibition, % at 20 µM; 330,000 compounds, 0.71% hits; active = inhibition of at least 40% at 20 µM;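 note: plate controls were DMSO wells for no effect and DEVD-CHO caspase inhibitor wells for full effect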
Target sequence (O14727 whole entry, looked up): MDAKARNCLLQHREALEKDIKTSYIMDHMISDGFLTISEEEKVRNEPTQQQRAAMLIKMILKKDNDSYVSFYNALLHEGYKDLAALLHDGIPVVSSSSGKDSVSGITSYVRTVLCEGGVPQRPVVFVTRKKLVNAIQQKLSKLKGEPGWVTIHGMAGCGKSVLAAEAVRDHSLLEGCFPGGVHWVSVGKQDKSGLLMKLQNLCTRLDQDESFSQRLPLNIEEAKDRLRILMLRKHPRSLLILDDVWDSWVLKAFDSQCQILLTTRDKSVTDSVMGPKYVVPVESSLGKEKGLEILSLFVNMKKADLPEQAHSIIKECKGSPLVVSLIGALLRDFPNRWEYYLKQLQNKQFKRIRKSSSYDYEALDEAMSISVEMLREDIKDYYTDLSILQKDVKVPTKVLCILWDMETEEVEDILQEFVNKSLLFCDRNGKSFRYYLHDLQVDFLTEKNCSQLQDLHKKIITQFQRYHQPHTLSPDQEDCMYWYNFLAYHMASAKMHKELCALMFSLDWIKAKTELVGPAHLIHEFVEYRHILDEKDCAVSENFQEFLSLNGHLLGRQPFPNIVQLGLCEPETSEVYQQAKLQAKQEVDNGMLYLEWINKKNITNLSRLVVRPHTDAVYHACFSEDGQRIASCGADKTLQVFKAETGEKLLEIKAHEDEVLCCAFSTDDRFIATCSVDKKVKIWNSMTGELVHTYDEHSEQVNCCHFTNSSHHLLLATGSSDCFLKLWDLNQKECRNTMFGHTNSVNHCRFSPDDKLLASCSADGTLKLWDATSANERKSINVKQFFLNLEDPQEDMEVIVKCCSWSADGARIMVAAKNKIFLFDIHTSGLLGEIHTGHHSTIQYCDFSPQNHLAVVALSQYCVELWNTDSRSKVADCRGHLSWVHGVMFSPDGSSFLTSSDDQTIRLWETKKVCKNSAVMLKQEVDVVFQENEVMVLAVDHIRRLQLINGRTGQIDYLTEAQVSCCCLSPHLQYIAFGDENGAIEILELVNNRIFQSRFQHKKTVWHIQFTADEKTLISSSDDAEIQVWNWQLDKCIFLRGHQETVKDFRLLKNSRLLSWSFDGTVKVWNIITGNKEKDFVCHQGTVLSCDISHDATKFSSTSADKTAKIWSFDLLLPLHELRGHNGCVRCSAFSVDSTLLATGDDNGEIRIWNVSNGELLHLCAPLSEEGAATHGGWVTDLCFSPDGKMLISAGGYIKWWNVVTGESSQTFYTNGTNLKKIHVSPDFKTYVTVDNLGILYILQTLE
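Assay system – apoptosome proteins · Medium – Hepes buffer, pH 7.5 · Also added – cytochrome c with DEVD-Rh110 · Timing – 30 min compound preincubation, 50 min activation, room temperature · Detection – Rh110 fluorescence, excitation 480 nm, emission 540 nm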
Granule exo inh: LAMP-1 surface exposure blockers, TALL-104 cells – cell-based, flow cytometry, MLPCN library, primary screen. 360,000 compounds, 0.66% hits. AID 651702, 2012. TALL-104 LAMP-1 surface exposure; cells stimulated with thapsigargin and PMA. inhibition, % at 10 µM;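 active = inhibition above about 55%, limit read from the data; inconclusive = no clear call, values can overlap the other calls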
hiPSC survival: enhancers of single-cell hiPSC survival, primary screen, ATPlite luminescence. 100% = ROCK inhibitor wells, 0% = DMSO. survival enhancement, % at 20 µM. 360,000 compounds, 0.044% hits. AID 602274, 2012; in the data active = survival enhancement above about 18%;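 note: cells exposed to compounds for 16 hours before the ATP read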
MPTP block: mitochondrial permeability transition pore inhibitors, primary screen, biochemical, isolated mouse mitochondria, absorbance; Ca2+ swelling absorbance, 30 min; inhibition, % at 10 µM; 360,000 compounds, 1.4% hits;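 active = inhibition of 50% or more, scaled per plate between neutral and stimulator controls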;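 note: 0% = DMSO wells given calcium and 100% = 1 mM EGTA wells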
MPTP counter: fluorescence retest of MPTP screen hits in isolated mitochondria, single concentration. inhibition, % at 10 µM. shares compounds with MPTP block. membrane potential, Rhodamine 123 fluorescence. 5,000 compounds, 78% hits; in the data active = inhibition above about 22%;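 note: 0% = DMSO vehicle and 100% = positive control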
MPTP swell DR: mitochondrial permeability transition pore inhibitors, dose response, biochemical, absorbance, uHTS hits; shares compounds with MPTP block; isolated mitochondria swelling; IC50, µM; 780 compounds, 58% hits; in the data active = IC50 below about 20 µM
MPTP counter DR: fluorescent counter-screen in isolated mitochondria, dose response, counter-screen for MPTP inhibitor project, biochemical, fluorescence, uHTS hits. IC50, µM. 780 compounds, 49% hits. shares compounds with MPTP block. isolated mitochondria counterscreen, fluorescence read-out; in the data active = IC50 below about 80 µM
Numbers without * were called inactive; ? = inconclusive; · = no result given.

SMILES | UBC13 inh | MIN6 prolif | Apaf-1 inh | Granule exo inh | hiPSC survival | MPTP block | MPTP counter | others
S=C(NCCc1ccccn1)Nc1cc(Cl)cc(Cl)c1 | 7 | -3 | 8 | -4 | 0 | 60* | 77*
CC(=O)N(/N=C1\Sc2ccccc2C1=O)c1ccccc1 | · | · | · | -12 | -4 | 2 | ·
Cc1cc(C)c2nc(SCc3ccc([N+](=O)[O-])cc3)nc(C)c2c1 | 2 | -4 | 1 | -2 | -1 | 5 | ·
O=C(COC(=O)Cn1ccc(=O)[nH]c1=O)Nc1ccc(F)cc1 | -10 | -2 | 10 | -7 | 2 | -1 | ·
COc1ccc(CCNC(=O)Cc2ccc([N+](=O)[O-])cc2)cc1OC | 4 | -1 | -10 | -10 | 0 | 0 | ·
Cn1cc(CNCc2cnc3ccccn23)c(-c2ccc(Oc3ccccc3)cc2)n1 | -10 | -4 | -2 | -1 | -2 | 31 | ·
CC(C)(C)c1cc(C(=O)NNC(=O)Nc2cccc(Cl)c2)n(Cc2ccccc2)n1 | -8 | -5 | 3 | 4 | 3 | 71* | 79*
Cn1cccc1C1C=C(c2ccc(C(C)(C)C)cc2)Nc2ncnn21 (configuration not stated) | 7 | -8 | 18 | -6 | 3 | 82* | 69*
C(=C\c1ccccc1)/CN1CCN(C(c2cccs2)c2nnnn2-c2ccc3c(c2)OCCO3)CC1 (configuration not stated) | · | · | · | 15 | -1 | 0 | ·
CCOc1ccc(NC(=S)Nc2ccc3nsnc3c2)cc1 | -2 | 0 | -14 | 37 | 0 | 86* | 77*
CC(C)c1ccc(NC(=O)C2(C)Cc3c(-c4ccc(C(N)=O)cc4)ccnc3O2)cc1 (configuration not stated) | · | · | · | -4 | -4 | -1 | ·
CCN1/C(=C/c2ccc3ccccc3[n+]2CCCS(=O)(=O)[O-])C=Cc2cc(C)ccc21 | · | · | · | 12 | 0 | 18 | ·
COc1ccc(S(=O)(=O)NNC(=O)C2Cc3c(ccc4ccccc34)O2)cc1 (configuration not stated) | -2 | -4 | 8 | -3 | 4 | 80* | 54*
O=[N+]([O-])c1cc(C(F)(F)F)ccc1NCCCCNS(=O)(=O)c1ccc(Cl)cc1 | -9 | -5 | 28 | 4 | 4 | 86* | 90*
S=C(NCc1ccc2c(c1)OCO2)NC1CCN(Cc2ccccc2)CC1 | 0 | -1 | 3 | 5 | 0 | 74* | 4 | MPTP swell DR=11*;MPTP counter DR=54*
CCOC(=O)c1ccc(NC(=S)NCCc2ccccc2F)cc1 | -5 | -6 | 7 | 22 | -1 | 78* | 89*
Cc1ccc(NC(=S)NCCSc2ccc(Cl)cc2)cc1 | 1 | -7 | 13 | 5 | 0 | 100* | 99*
OCCNc1c2ccccc2nc2c(F)c(F)c(F)c(F)c12 | · | · | · | -2 | 0 | 0 | ·
NC(=S)NNC(=O)Nc1ccc(Cl)c(Cl)c1 | 2 | 2 | 11 | 6 | 1 | 72* | 70*
CC1CCN(C(=O)COC(=O)C2CCN(S(=O)(=O)c3c(Cl)cccc3Cl)CC2)CC1 | -5 | -4 | 13 | -2 | 0 | -1 | ·
COc1ccccc1/C=N/NC(=O)c1ccc(Cn2nc([N+](=O)[O-])cc2C)cc1 | 3 | -3 | -2 | -2 | 0 | 65* | 0 | MPTP swell DR=>100;MPTP counter DR=>80
O=C(Nc1ccccc1)N(CCCN1CCOCC1)Cc1ccccc1F | 4 | -4 | -7 | -8 | 1 | 2 | ·
COc1ccc(-c2[nH]c(-c3ccc(SC)cc3)nc2SCC(=O)Nc2nccs2)cc1 | 1 | -2 | 23 | 5 | 0 | 68* | 49*
COc1ccc(C)cc1NC(=O)CN1C(=O)COc2ccc(C)cc21 | 9 | -2 | -3 | 3 | 0 | 0 | ·
O=C(Nc1ccc(Cl)cc1)N[C@@H]1c2c(ccc3ccccc23)OC[C@@H]1CO | 0 | -5 | 13 | -4 | 0 | 93* | 74*
SMILES | UBC13 inh | MIN6 prolif | Apaf-1 inh | Granule exo inh | hiPSC survival | MPTP block | MPTP counter | others
c1ccc2c(c1)NC(c1ccncc1)n1c-2nc2ccccc21 (configuration not stated) | 11 | 0 | -5 | -1 | -2 | 0 | ·
O=C(Nc1ccc2ccccc2c1)c1cn(-c2ccccc2)nc1-c1cccs1 | -16 | -5 | 8 | -6 | -2 | 70* | 70*
CSc1ccc(CN(C)Cc2cc(=O)oc3c(C)c(C)ccc23)cc1 | -2 | -7 | 19 | ? | 0 | 30 | ·
C/C(Cl)=C\Cn1c(NCCc2ccccc2)nc2c1c(=O)n(C)c(=O)n2C | 6 | -4 | 1 | 3 | -1 | 54* | 83*
CCOC(=O)C1=CN(Cc2ccco2)S(=O)(=O)N(CC)C1c1ccc(F)c(Cl)c1 (configuration not stated) | · | · | 24 | 21 | 3 | 0 | ·
CCOc1ccc(N(C)S(=O)(=O)c2ccc(C)c(C(=O)OCC(=O)c3c[nH]c4ccccc34)c2)cc1 | -5 | -5 | -12 | 1 | 6 | 51* | 30*
Fc1ccc(NC(=S)SCc2ccc3c(c2)OCO3)cc1F | · | · | · | -2 | -2 | 76* | 94*
O=C(Nc1cc(Cl)cc(Cl)c1)Nc1cnccn1 | -6 | -7 | 9 | 4 | 0 | 62* | 101*
CCc1cc2c(-c3ccccc3)cc(=O)oc2cc1OCC(=O)NCC1CCC(C(=O)O)CC1 (configuration not stated) | -17 | -1 | -1 | 6 | 1 | -1 | ·
COc1ccccc1CNC(=O)C(=O)NCC1OCCCN1S(=O)(=O)c1cccs1 (configuration not stated) | -4 | 2 | 11 | -1 | 0 | -3 | ·
CCc1ccc(OCC(=O)NC(NC(=S)Nc2ccc(Cl)cc2)C(Cl)(Cl)Cl)cc1 (configuration not stated) | -15 | -5 | 14 | -1 | -1 | 98* | 81*
COc1ccc(S(=O)(=O)Nc2cccc3c2O[C@H](CN(C)Cc2ccncc2)[C@@H](C)CN([C@H](C)CO)C3=O)cc1 | 5 | -1 | 4 | 7 | -1 | -1 | ·
O=C(CCC(=O)Nc1ccc(F)cc1)N/N=C/c1cccnc1 | 2 | 5 | -7 | 5 | 0 | 0 | ·
Cc1cc(C)c2nc(N(CCCN(C)C)C(=O)C3=COCCO3)sc2c1 | 2 | -5 | 6 | 7 | 0 | 61* | -16 | MPTP swell DR=12*;MPTP counter DR=>80
